In ChEMBL document CHEMBL3120154, “2-[N-Alkyl(R-phenyl)-aminomethyl]-3-phenyl-7-trifluoromethylquinoxalines as anticancer agents inhibitors of folate enzymes” (Eur J Med Chem, 2014):

Tests used:
Assay type in all cases: functional
SW-620 [1] = test: Cytotoxicity against human SW620 cells at 10^-6 M after 48 hrs by SRB assay; conditions: SW-620, 48 h, read-out: GI
HCT-15 [2] = test: Cytotoxicity against human HCT15 cells at 10^-6 M after 48 hrs by SRB assay; conditions: HCT-15, 48 h, read-out: GI
How it was run: (§1)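 Run by NCI on its 60-line human tumor cell panel, after a three-cell-line prescreen. Cells were exposed to drug for 48 h over a 5-log range: 100, 10, 1, 0.1 and 0.01 micromolar. Growth was estimated by sulforhodamine B (SRB) protein staining. Percent growth inhibition (I%) was recorded at each concentration relative to untreated control cells.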

[3] = Cytotoxicity against human EKVX cells at 10^-5 M after 48 hrs by SRB assay; conditions: read-out: GI; how it was run: as §1
HCT-116 = test: Cytotoxicity against human HCT116 cells at 10^-6 M after 48 hrs by SRB assay; conditions: HCT-116, 48 h, read-out: GI; how it was run: as §1
BT-549 = test: Cytotoxicity against human BT549 cells at 10^-6 M after 48 hrs by SRB assay; conditions: BT-549, 48 h, read-out: GI; how it was run: as §1
UACC-62 = test: Cytotoxicity against human UACC62 cells at 10^-5 M after 48 hrs by SRB assay; conditions: UACC-62, 48 h, read-out: GI
NCI-H23 [4] = test: Cytotoxicity against human NCI-H23 cells at 10^-5 M after 48 hrs by SRB assay; conditions: NCI-H23, 48 h, read-out: GI
How it was run: (§2)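 Run in the NCI 60-cell-line screen after a three-line prescreen. Cells got a 48 h drug exposure; viability/growth was estimated with the sulforhodamine B protein assay. Growth inhibition (I%) was recorded at 100, 10, 1, 0.1 and 0.01 micromolar. Percent growth is relative to untreated control cells, and negative values indicate cell kill.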

M14 = test: Cytotoxicity against human M14 cells at 10^-5 M after 48 hrs by SRB assay; conditions: M14, 48 h, read-out: GI; how it was run: as §2
NCI-H23 [5] = test: Cytotoxicity against human NCI-H23 cells at 10^-6 M after 48 hrs by SRB assay; conditions: NCI-H23, 48 h, read-out: GI; how it was run: as §2
PC-3 = test: Cytotoxicity against human PC3 cells at 10^-6 M after 48 hrs by SRB assay; conditions: PC-3, 48 h, read-out: GI
How it was run: (§3)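 Second-stage screen in the 60-cell-line human tumor panel at NCI, over a 5-log range (100, 10, 1, 0.1, 0.01 micromolar). Cells were exposed to drug for 48 h and growth was estimated with a sulforhodamine B protein stain. The value is percent growth inhibition at each concentration.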

NCI/ADR-RES = test: Cytotoxicity against human NCI/ADR-RES cells at 10^-5 M after 48 hrs by SRB assay; conditions: read-out: GI; how it was run: as §2
HOP-62 = test: Cytotoxicity against human HOP62 cells at 10^-5 M after 48 hrs by SRB assay; conditions: HOP-62, 48 h, read-out: GI; how it was run: as §1
OVCAR-3 = test: Cytotoxicity against human OVCAR3 cells at 10^-5 M after 48 hrs by SRB assay; conditions: OVCAR-3, 48 h, read-out: GI; how it was run: as §2
MCF7 = test: Cytotoxicity against human MCF7 cells at 10^-5 M after 48 hrs by SRB assay; conditions: MCF7, 48 h, read-out: GI; how it was run: as §2
KM12 = test: Cytotoxicity against human KM12 cells at 10^-5 M after 48 hrs by SRB assay; conditions: KM12, 48 h, read-out: GI; how it was run: as §2
DU-145 = test: Cytotoxicity against human DU145 cells at 10^-5 M after 48 hrs by SRB assay; conditions: DU-145, 48 h, read-out: GI; how it was run: as §1
SK-OV-3 [6] = test: Cytotoxicity against human SKOV3 cells at 10^-5 M after 48 hrs by SRB assay; conditions: SK-OV-3, 48 h, read-out: GI; how it was run: as §3
A498 = test: Cytotoxicity against human A498 cells at 10^-5 M after 48 hrs by SRB assay; conditions: A498, 48 h, read-out: GI; how it was run: as §1
SW-620 [7] = test: Cytotoxicity against human SW620 cells at 10^-5 M after 48 hrs by SRB assay; conditions: SW-620, 48 h, read-out: GI
OVCAR-8 = test: Cytotoxicity against human OVCAR8 cells at 10^-5 M after 48 hrs by SRB assay; conditions: OVCAR-8, 48 h, read-out: GI; how it was run: as §3
SNB-19 [8] = test: Cytotoxicity against human SNB19 cells at 10^-5 M after 48 hrs by SRB assay; conditions: SNB-19, 48 h, read-out: GI
SN12C [9] = test: Cytotoxicity against human SN12C cells at 10^-6 M after 48 hrs by SRB assay; conditions: read-out: GI
HL-60(TB) = test: Cytotoxicity against human HL-60(TB) cells at 10^-6 M after 48 hrs by SRB assay; conditions: HL-60, 48 h, read-out: GI
How it was run: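 NCI 60-human-tumour-cell-line screen run over a 5-log dose range (100, 10, 1, 0.1 and 0.01 µM). Cells were exposed to drug for 48 h. Growth was estimated by sulforhodamine B protein staining. Values are percent growth inhibition at each concentration, relative to untreated control cells.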

HT-29 = test: Cytotoxicity against human HT-29 cells at 10^-5 M after 48 hrs by SRB assay; conditions: HT-29, 48 h, read-out: GI; how it was run: as §1
U-251 = test: Cytotoxicity against human U251 cells at 10^-5 M after 48 hrs by SRB assay; conditions: U-251, 48 h, read-out: GI
A549 = test: Cytotoxicity against human A549 cells at 10^-6 M after 48 hrs by SRB assay; conditions: A549, 48 h, read-out: GI; how it was run: as §1
SNB-19 [10] = test: Cytotoxicity against human SNB19 cells at 10^-6 M after 48 hrs by SRB assay; conditions: SNB-19, 48 h, read-out: GI
MDA-MB-231 = test: Cytotoxicity against human MDA-MB-231 cells at 10^-5 M after 48 hrs by SRB assay; conditions: MDA-MB-231, 48 h, read-out: GI; how it was run: as §2
[11] = Cytotoxicity against human OVCAR4 cells at 10^-6 M after 48 hrs by SRB assay; conditions: OVCAR-4, 48 h, read-out: GI; how it was run: as §3
HCT-15 [12] = test: Cytotoxicity against human HCT15 cells at 10^-5 M after 48 hrs by SRB assay; conditions: HCT-15, 48 h, read-out: GI; how it was run: as §1
SK-OV-3 [13] = test: Cytotoxicity against human SKOV3 cells at 10^-6 M after 48 hrs by SRB assay; conditions: SK-OV-3, 48 h, read-out: GI; how it was run: as §3
HOP-92 = test: Cytotoxicity against human HOP92 cells at 10^-6 M after 48 hrs by SRB assay; conditions: HOP-92, 48 h, read-out: GI; how it was run: as §1
SN12C [14] = test: Cytotoxicity against human SN12C cells at 10^-5 M after 48 hrs by SRB assay; conditions: read-out: GI
SK-MEL-5 = test: Cytotoxicity against human SK-MEL-5 cells at 10^-6 M after 48 hrs by SRB assay; conditions: SK-MEL-5, 48 h, read-out: GI; how it was run: as §3
RXF 393 = test: Cytotoxicity against human RXF393 cells at 10^-5 M after 48 hrs by SRB assay; conditions: RXF 393, 48 h, read-out: GI; how it was run: as §3
SNB-75 = test: Cytotoxicity against human SNB75 cells at 10^-6 M after 48 hrs by SRB assay; conditions: SNB-75, 48 h, read-out: GI

SMILES	inhibition of growth at 1 µM (SW-620 [1]) [%]	inhibition of growth at 1 µM (HCT-15 [2]) [%]	inhibition of growth at 10 µM [3] [%]	inhibition of growth at 1 µM (HCT-116) [%]	inhibition of growth at 1 µM (BT-549) [%]	inhibition of growth at 10 µM (UACC-62) [%]	inhibition of growth at 10 µM (NCI-H23 [4]) [%]	inhibition of growth at 10 µM (M14) [%]	inhibition of growth at 1 µM (NCI-H23 [5]) [%]	inhibition of growth at 1 µM (PC-3) [%]	inhibition of growth at 10 µM (NCI/ADR-RES) [%]	inhibition of growth at 10 µM (HOP-62) [%]	inhibition of growth at 10 µM (OVCAR-3) [%]	inhibition of growth at 10 µM (MCF7) [%]	inhibition of growth at 10 µM (KM12) [%]	inhibition of growth at 10 µM (DU-145) [%]	inhibition of growth at 10 µM (SK-OV-3 [6]) [%]	inhibition of growth at 10 µM (A498) [%]	inhibition of growth at 10 µM (SW-620 [7]) [%]	inhibition of growth at 10 µM (OVCAR-8) [%]	further results
CCN(Cc1nc2cc(C(F)(F)F)ccc2nc1-c1ccccc1)c1ccc(OC)c(OC)c1	< 40	< 40	23	12	< 40	24	34	17	14	13	21	18	31	25	< 40	26	< 40	63	18	72	inhibition of growth at 10 µM (SNB-19 [8]): < 40%; inhibition of growth at 1 µM (SN12C [9]): < 40%; inhibition of growth at 1 µM (HL-60(TB)): < 40%; inhibition of growth at 10 µM (HT-29): 40%; inhibition of growth at 10 µM (U-251): 62%; inhibition of growth at 1 µM (A549): 56%; inhibition of growth at 1 µM (SNB-19 [10]): < 40%; inhibition of growth at 10 µM (MDA-MB-231): 36%; inhibition of growth at 1 µM [11]: < 40%; inhibition of growth at 10 µM (HCT-15 [12]): 17%; inhibition of growth at 1 µM (SK-OV-3 [13]): < 40%; inhibition of growth at 1 µM (HOP-92): < 40%; inhibition of growth at 10 µM (SN12C [14]): 21%; inhibition of growth at 1 µM (SK-MEL-5): < 40%; inhibition of growth at 10 µM (RXF 393): 102%; inhibition of growth at 1 µM (SNB-75): < 40%
C#CCN(Cc1nc2cc(C(F)(F)F)ccc2nc1-c1ccccc1)c1ccc(C)cc1	< 40	63	< 40	66	< 40	91	92	95	< 40	< 40	113	71	125	70	137	< 40	112	116	82	62	inhibition of growth at 10 µM (SNB-19 [8]): 92%; inhibition of growth at 1 µM (SN12C [9]): < 40%; inhibition of growth at 1 µM (HL-60(TB)): 66%; inhibition of growth at 10 µM (HT-29): 99%; inhibition of growth at 10 µM (U-251): 85%; inhibition of growth at 1 µM (A549): 45%; inhibition of growth at 1 µM (SNB-19 [10]): 54%; inhibition of growth at 10 µM (MDA-MB-231): 64%; inhibition of growth at 1 µM [11]: < 40%; inhibition of growth at 10 µM (HCT-15 [12]): 110%; inhibition of growth at 1 µM (SK-OV-3 [13]): < 40%; inhibition of growth at 1 µM (HOP-92): < 40%; inhibition of growth at 10 µM (SN12C [14]): 80%; inhibition of growth at 1 µM (SK-MEL-5): < 40%; inhibition of growth at 10 µM (RXF 393): 70%; inhibition of growth at 1 µM (SNB-75): < 40%
